Where “and” joins values, the source holds several entries; their conditions need not be identical. Identical values can stand only once. Like-named read-outs stand apart in the source and are kept apart here.
What was measured:
TSPO [1] = conditions: read-out: Ki for the TSPO; cited from earlier work
TSPO A147T [2] = type: binding, human; conditions: fold discrimination (loss of affinity at TSPO A147T versus TSPO WT)
TSPO WT = TSPO WT (Homo sapiens, UniProt P30536, T147A); type: binding; conditions: 3b versus 3a; 4b versus 4a
Sequence of TSPO WT (P30536 whole entry T147A): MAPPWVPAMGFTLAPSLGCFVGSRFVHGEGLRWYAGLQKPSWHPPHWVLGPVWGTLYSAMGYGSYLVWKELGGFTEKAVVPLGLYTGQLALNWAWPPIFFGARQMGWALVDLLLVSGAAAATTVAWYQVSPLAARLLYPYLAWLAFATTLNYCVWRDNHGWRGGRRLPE

[3] = tested on: TSPO WT over-expressing 293T cells; test: Proliferation; type: cell-based, human; conditions: 48 h, BrdU ELISA
Procedure, shortened: (§1)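 Clonally selected 293T cells, lentivirally transduced with human TSPO WT or A147T, puromycin-selected, grown in DMEM with 10% FBS, 100 U ml−1 penicillin/streptomycin and 2 mM glutamine. BrdU labelled at 37 °C for 4 h, then detected by BrdU ELISA. Stopped with 1 M sulfuric acid and read at 450 nm. Normalised to vehicle controls; one-way ANOVA with Dunnett's test.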

[4] = tested on: TSPO A147T over-expressing 293T cells; test: Proliferation; type: cell-based, human; conditions: 48 h, BrdU ELISA
Procedure, shortened: as §1

TSPO A147T [5] = target: TSPO A147T (Homo sapiens, UniProt P30536); type: binding
Sequence of TSPO A147T (Homo sapiens, UniProt P30536) (P30536 whole entry, stated change not applied): as the sequence (P30536 whole entry T147A) above, with A147T counted along it

TSPO [6] = conditions: cited from earlier work; for Fold reduction of affinity in LABs compared to HABs: brain tissue or lymphocytes
rat TSPO = conditions: read-out: Affinity commonly reported at the rat TSPO; cited from earlier work
[7] = cited from earlier work

NC(=O)c1nc(-c2ccccc2)c2ccccc2n1 [4-phenyl quinazoline-2-carboxamide]
Ki (TSPO [1]): 0.5 nM

CCN(CC)C(=O)Cn1c2ccccc2c2ccccc21 [Compound 3a, 2-(9H-Carbazol-9-yl)-N,N-diethylacetamide]
TSPO A147T Ki/TSPO WT Ki (TSPO A147T [2]): 6

CCN(Cc1ccccc1)C(=O)Cn1c2ccccc2c2ccccc21 [Compound 3b, N-Benzyl-2-(9H-carbazol-9-yl)-N-ethylacetamide]
Fold lower affinity at TSPO WT than the N,N-diethylamide analogue (TSPO WT): 3 ×
Effect on proliferation at 100 μM, TSPO WT cells [3]: did not significantly affect proliferation
Effect on proliferation at 100 μM, TSPO A147T cells [4]: did not significantly affect proliferation
Fold reduction in TSPO A147T affinity compared to 3a (TSPO A147T [5]; 3b versus 3a): 2.6 ×

CCN(CC)C(=O)Cn1c2ccccc2c2cc(Br)ccc21 [Compound 4a, 2-(3-Bromo-9H-carbazole-9-yl)-N,N-diethylacetamide]
TSPO A147T Ki/TSPO WT Ki (TSPO A147T [2]): 5

CCN(CC)C(=O)Cn1c2ccccc2c2cc(-c3ccccc3)ccc21 [Compound 5a, N,N-Diethyl-2-(3-phenyl-9H-carbazole-9-yl)acetamide]
TSPO A147T Ki/TSPO WT Ki (TSPO A147T [2]): 5- to 6

CCN(CC)C(=O)Cn1c2ccccc2c2cc(-c3ccc(OC)cc3)ccc21 [Compound 5c, N,N-Diethyl-2-(3-(4-methoxyphenyl)-9H-carbazole-9-yl)acetamide]
Fold improved (higher) affinity at TSPO A147T than the comparator analogue (TSPO A147T [5]; 4b versus 4a, 5c versus 3a): 2 ×

CCN(CC)C(=O)Cc1c(-c2ccc(OC)cc2)nn2c(C)cc(C)nc12 [DPA-713]
Effect on proliferation at 100 μM, TSPO WT cells [3]: did not significantly affect proliferation
Effect on proliferation at 100 μM, TSPO A147T cells [4]: did not significantly affect proliferation

COc1ccccc1CN(C(C)=O)c1cnccc1Oc1ccccc1 [PBR-28]
Fold reduction of affinity in LABs compared to HABs (TSPO [6]): 55 fold

CCC(C)N(C)C(=O)c1cc2ccccc2c(-c2ccccc2Cl)n1 (centres unmarked) [PK 11195]
Ki (rat TSPO): 0.7 to 18 nM
In vivo bioavailability [7]: poor in vivo bioavailability

CCN(Cc1ccccc1)C(=O)Cn1c(=O)n(C)c2cnc(-c3ccccc3)nc21 [XBD-173]
Fold reduction of affinity in LABs compared to HABs (TSPO [6]): 13 fold
Ki (TSPO [6]; read-out: Affinity at LABs, LAB brain tissue): 30.3 nM
TSPO A147T Ki/TSPO WT Ki (TSPO A147T [2]): 5 and 5- to 6

Reference: PMC6071920 (MedChemComm, 2016)
